The campaign covered roughly 360,000 compounds. About 1,500 (0.42%) were called active.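 How the source made its calls: active means inhibition above a per-plate cutoff of the control wells' mean inhibition plus 3 SD (cut at about 5.5% in these data); inactive means the rest.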 What follows is part of a selection rich in actives, with near analogues and random picks from the rest.

The test system of this assay is methionyl-tRNA synthetase (Trypanosoma brucei brucei). The experiment in a line: inhibition of trypanosome methionyl-tRNA synthetase – biochemical, luminescence, primary screen (AID 624268).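 Further: 0% = DMSO wells median and 100% = median of wells with control inhibitor compound.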 The conditions noted are these: purified T. brucei MetRS, ATP depletion, Kinase-Glo luminescence; at 11.9 µM; active compounds read high. A digest of the protocol:
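Material: T. brucei methionyl-tRNA synthetase, purified; reagent: substrates ATP, L-methionine and bulk Escherichia coli tRNA; dosing: 11.9 µM single point; timing: 15 min plus 2 h at 25 °C; detection: luminescence of leftover ATP; evaluation: % inhibition; control set: DMSO-only wells as low control; replicates: singlicate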
Consider `CCOc1ccc(NC(=O)CSc2nc3c(c(=O)n2-c2ccccc2OC)SCC3)cc1`, for which the inhibition – broadly, the relative decrease from the control value, in per cent – is -0.23% (inactive). On to `CC(=O)Nc1ccc(NC(=S)NC(=O)c2ccc([N+](=O)[O-])c(C)c2)cc1`, for which the inhibition was -0.17% (inactive). In the case of `CC1(c2cccc([N+](=O)[O-])c2)CC(C)(C)N(C(=O)c2ccccc2)c2ccccc21` (centres undefined) it was 0.07% (inactive); in that of `c1ccc(CN=C2Nc3ccccc3CS2)nc1`, 11.2% (active). With `Brc1ccc(-c2nn[nH]n2)cc1` the figure was 0.2% (inactive); with `O=C(CN1CCC(NC(=O)Nc2ccccc2)CC1)Nc1cccc([N+](=O)[O-])c1`, 0.83% (inactive). With `C[C@H](O)[C@@H]1C(=O)N2CCc3c([nH]c4ccccc34)[C@@H]2C[C@@H]1N(C)C(=O)Nc1ccc(F)cc1` the figure was 1.97% (inactive); with `O=C(CSCC(=O)Nc1cccc([N+](=O)[O-])c1)Nc1ccccc1`, 8.16% (active); with `O=C(Nc1cccc(Cl)c1)Nc1ccccc1NS(=O)(=O)c1cccs1`, -0.14% (inactive).

With `O=C(ON=C1CCN(S(=O)(=O)c2ccccc2)CC1)c1ccc(Cl)cc1`, the inhibition is -0.24% (inactive). With `CC(C)C1C2=C(CC(C)(C)CC2=O)ON1c1ccccc1` (centres undefined) the figure was 0.41% (inactive). On to `CSc1ncccc1C(=O)NCC(c1ccco1)N1CCCCC1` (centres undefined), for which the inhibition is 0.26% (inactive).

In the case of `NCCCCCC(=O)N/N=C/c1ccc2nccnc2c1`, the inhibition was -0.25% (inactive). With `O=C(Cn1c(NCCO)nc2ccccc21)c1ccc(Cl)cc1Cl` the figure was 8.55% (active); with `CCCCc1ccc(S(=O)(=O)NC(=O)C2(C)CCN2C(=O)c2c(C)noc2C)cc1` (centres undefined), -0.38% (inactive); with `CCOC(=O)CSc1nc2ccc(C)cc2n2cnnc12`, -0.42% (inactive). In the case of `Nc1ccccc1Sc1cc(Cl)nnc1Cl` it was 1.75% (inactive).

Take `CCCCc1nnc(NC(=O)CS(=O)(=O)Cc2ccccc2)s1`: the inhibition was -0.35% (inactive). For `Cc1cccc(N=Nc2c(O)[nH]c3ccc(F)cc23)c1`, the inhibition was 0.2% (inactive).

Regarding `c1ccc(-c2ccc3c(c2)NC(C2Nc4cc(-c5ccccc5)ccc4O2)O3)cc1` (centres undefined), the inhibition is -0.77% (inactive). With `O=C(/C(=N\O)n1cncn1)c1ccc(Br)cc1Br` the figure was 17.9% (active).

As to `O=C(NCc1cccc(CNC(=O)Nc2cccc(O)c2)c1)Nc1cccc(O)c1`, the inhibition is 8.03% (active). Consider `CNC[C@@H]1Oc2c(NS(C)(=O)=O)cccc2C(=O)N([C@@H](C)CO)C[C@H]1C`, for which the inhibition was -0.2% (inactive). In the case of `CCN1CCN(c2ccc([N+](=O)[O-])cc2C(=O)c2ccc(Cl)cc2)CC1` it was -0.26% (inactive).

As to `CCO[C@H]1OC(C(=O)O)=C[C@@H](C2CCCCC2)[C@@H]1CCCO`, the inhibition is -0.27% (inactive).

In the case of `CCC(C)[C@H](NC(=O)N1c2ccccc2NC(=O)[C@@H]1C(C)C)C(=O)N[C@@H](Cc1ccccc1)C(=O)O` (some centres undefined), the inhibition was -1.81% (inactive). With `OCCC1CN(Cc2cccn2-c2nccs2)CCN1CCc1ccccc1` (centres undefined) the figure was -0.69% (inactive); with `Cn1c(NN)nc2sc3c(c2c1=O)CCC3`, -0.59% (inactive); with `Cc1cccc(C)c1N1C(=O)CN(Cc2ccccc2)C1=S`, -1% (inactive). In the case of `CCCCN(C)Cc1c(C)[nH]c2ccc(Cl)cc2c1=O` it was 47% (active); in that of `Cc1ccc(C)c(N2C(=O)CS/C2=N\NC(=O)c2ccccc2Cl)c1`, -0.16% (inactive); in that of `Cc1ccccc1OCC(=O)NNC(=O)c1cc(S(=O)(=O)N(C)C)ccc1N1CCCC1`, -0.26% (inactive). For `Cc1cc(C)cc(NC(=O)CSc2ccccc2)c1`, the inhibition was -0.78% (inactive). In the case of `Clc1ccc(-c2cc(C3CCNCC3)[nH]n2)c(Cl)c1` it was 39.1% (active). On to `Cc1nc(-c2ccc(Cl)cc2)sc1C1(C)CC(c2ccc(Br)cc2)=NO1` (centres undefined), for which the inhibition is 0.57% (inactive). On to `Cc1cc(C(=O)NNC(=O)c2cccc(S(=O)(=O)N3CCOCC3)c2)c2ccccc2n1`, for which the inhibition is -0.24% (inactive). Regarding `Cc1ccc(C(O)c2ncc(-c3ccccc3F)[nH]2)cc1F` (centres undefined), the inhibition was -0.2% (inactive).

In the case of `OC(c1ccc(Cl)cc1)c1ncc(-c2ccc(Cl)cc2)[nH]1` (centres undefined), the inhibition is 2.49% (inactive). With `O=C(NCC(O)c1nc2ccccc2[nH]1)c1ccc(Br)cc1` (centres undefined) the figure was 21% (active); with `CN(C(=O)CSc1nnc(-c2ccc(C(C)(C)C)cc2)n1C)C1CCS(=O)(=O)C1` (centres undefined), -0.23% (inactive). With `CCCS(=O)(=O)NC(=O)C1(C)CCCN(C(=O)c2ccnc(Cl)c2)C1` (centres undefined) the figure was -0.05% (inactive); with `COc1ccc(CCn2ccc(O)c(Cc3ccc(Cl)cc3Cl)c2=O)cc1OC`, 6.37% (active); with `Cn1nc(C(F)(F)F)c(-c2ccc(F)cc2)c1NC(=O)CSCC(=O)O`, -1.21% (inactive). As for `C#CCNC(=O)C[C@@H]1C[C@@]2(C(=O)OCC)CCCC=C2N(Cc2ccco2)C1=O`, the inhibition was -0.95% (inactive). For `C/C(=C\C(=O)c1ccccc1)Nc1cccc(O)c1`, the inhibition is 0.01% (inactive). In the case of `COc1ccc(CCOC(=O)CNC(=O)c2ccc(Cl)cc2Cl)cc1` it was 0.12% (inactive).

Take `O=C(CCC1CCCCC1)Nc1cc(C(F)(F)F)ccc1N1CCOCC1`: the inhibition was 0.04% (inactive). In the case of `CC(C)OCCCNc1ncnc2c1[nH]c1ccc(F)cc12` it was 85.6% (active); in that of `CCCn1c(=N)n(CC(=O)c2ccc(Cl)c(Cl)c2)c2ccccc21`, 1.04% (inactive); in that of `O=C(CSc1nnc(-c2c[nH]c3ccccc23)o1)c1ccccc1`, 0.1% (inactive).

On to `CC(C)(CNC(=O)c1cc(=O)[nH]c2ccccc12)N1CCOCC1`, for which the inhibition was 0.28% (inactive). With `C/C(=N/NC(=O)c1cc(Cl)ccc1O)C12CC3CC(CC(C3)C1)C2` the figure was -0.58% (inactive); with `Cc1cccc(-c2cnc(C(O)c3cc(C)cc(C)c3)[nH]2)c1` (centres undefined), -0.08% (inactive); with `CSc1nsc(NC(=O)Nc2ccccc2)n1`, 19.9% (active). In the case of `O=C(COC(=O)CCCSc1nc2ccccc2[nH]1)Nc1ccc(Oc2ccccc2)cc1` it was -0.54% (inactive); in that of `CCc1cccc(CC)c1NC(=O)COc1ccccc1C(=O)c1cc(C#N)c(=O)n(C2CCCCC2)c1`, 0.13% (inactive); in that of `COc1cccc(NC(=O)N2CCC(NC(=O)C(Cc3cccc(C)c3)NC(C)=O)CC2)c1` (centres undefined), -0.33% (inactive). In the case of `Cc1ccc(S(=O)(=O)N(C)C)cc1NC(=O)c1ccccc1Br` it was -0.6% (inactive); in that of `O=S(=O)(c1ccccc1)c1nc(-c2ccccc2)oc1NCCCN1CCOCC1`, 0.27% (inactive); in that of `Cc1ccc(NCc2n[nH]c(=S)n2-c2ccccc2)cc1Cl`, -0.41% (inactive).

In the case of `C[C@H]1CN(c2ccc(Br)cc2)C(=O)[C@@H]1CC(=O)Nc1ccc(Br)cc1`, the inhibition is -0.7% (inactive). `CCOC(=O)c1sc(NC(=O)CSc2nc(O)c(Cc3ccccc3)c(=O)[nH]2)nc1C`: the inhibition is -1.03% (inactive). In the case of `O=Cc1c(NCCCN2CCCC2=O)c2ccccc2[nH]c1=O`, the inhibition was -0.57% (inactive). In the case of `CN(CC(=O)NCCc1ccc(S(N)(=O)=O)cc1)CC(=O)Nc1ccc(Cl)cc1` it was -0.04% (inactive); in that of `CC1(C(=O)NS(=O)(=O)c2cccc(F)c2)CCN1C(=O)c1cccc2ccccc12` (centres undefined), -0.25% (inactive). With `CC(=O)c1ccc(NC(=O)c2ccc(-n3cncn3)c([N+](=O)[O-])c2)cc1` the figure was 36.6% (active). Take `COc1ccc(NC(=O)CN(C)C(=O)c2n[nH]c3ccccc23)cc1`: the inhibition is -0.44% (inactive). With `CCN1CCCC1CNc1ncnc2c1[nH]c1ccc(F)cc12` (centres undefined) the figure was 30.4% (active). In the case of `CCC(C(=O)Nc1ccc(C(C)C)cc1)c1ccccc1` (centres undefined) it was 0.33% (inactive).

Take `CCCCCn1nnnc1-c1nc2cc3ccccc3cc2[nH]c1=O`: the inhibition was 34.6% (active). In the case of `COc1ccc(NC2CCCN(C(=O)c3ccncc3)C2)cc1` (centres undefined) it was -0.58% (inactive).

For `COc1ccc(NC(=O)C(NC(C)=O)C(=O)NCc2ccccc2Cl)cc1` (centres undefined), the inhibition was 7.6% (active). For `COCCn1c(SC(C)C(=O)NC2CC2)nnc1-c1cccc(C)c1` (centres undefined), the inhibition was -0.37% (inactive).

In the case of `CC/C(O)=C1\C(=O)CC(C)(C)CC1=NCCc1nc2ccccc2[nH]1`, the inhibition is 0.39% (inactive).

Regarding `O=C1CSc2ccc(C(=O)NCc3ccccn3)cc2N1`, the inhibition is -0.41% (inactive).

As to `CN(C(=O)CSc1nnc(-c2c[nH]c3ccccc23)o1)C1CCS(=O)(=O)C1` (centres undefined), the inhibition was 8.69% (active).

In the case of `OC(c1ccc(Cl)c(F)c1)c1ncc(-c2ccccc2Cl)[nH]1` (centres undefined), the inhibition is 0.44% (inactive). In the case of `O=C(NNC(=O)c1ccc(-n2cncn2)c([N+](=O)[O-])c1)c1ccccc1` it was 17.1% (active); in that of `COc1ccc(CCN2CC(C(=O)OCC(=O)NCc3ccccc3Cl)CC2=O)cc1OC` (centres undefined), 0.43% (inactive).

Regarding `Cc1ccc(-c2csc(C(C#N)=C(O)CN3CCN(C(=O)c4ccco4)CC3)n2)cc1`, the inhibition is -0.54% (inactive). With `Cc1cc(=O)n2nc(N3CCC(C(=O)Nc4c(F)c(F)c(F)c(F)c4F)CC3)sc2n1` the figure was -0.7% (inactive). With `O=[N+]([O-])c1ccc(N2CCN(c3ccc(O)cc3)CC2)c(Cl)c1` the figure was 7.21% (active); with `O=S(=O)(c1ccccc1)N1CCC(c2ccccc2)CC1`, 0.06% (inactive); with `CCOc1ccc(NC(=O)CC2C(=O)N(c3ccccc3)C(=O)N2CCOC)cc1` (centres undefined), 0.31% (inactive).

For `CCn1c(SCC(=O)N/N=C/C=C/c2ccccc2[N+](=O)[O-])nnc1-c1ccccc1`, the inhibition was 0.33% (inactive).

Regarding `CCN(CC)C(=O)Cn1cc(S(=O)(=O)CC(=O)NCc2ccc3c(c2)OCO3)c2ccccc21`, the inhibition was -0.63% (inactive).

Take `O=C(Cc1ccc(S(=O)(=O)N2CCOCC2)s1)NCCOc1ccccc1F`: the inhibition was -0.22% (inactive).

Consider `C=CCNC(=S)N/N=C/c1ccc(C)s1`, for which the inhibition was -0.64% (inactive). As for `COc1ccc(NC(=O)CSc2nnc(Cc3ccccc3)c(=O)n2N)cc1`, the inhibition was -0.2% (inactive). In the case of `Fc1ccc(NC(=S)N2CCc3[nH]c4ccccc4c3C2)cc1` it was 9.22% (active).

As for `COc1ccc(OC)c(NC(=O)C2(C)CCN2C(=O)Cc2ccccc2)c1` (centres undefined), the inhibition was -0.17% (inactive). As to `O=C(NNc1cc(Cl)cc(Cl)c1)c1c(F)cccc1Cl`, the inhibition is 45.1% (active). As for `Cn1c(CCCOc2ccc(Cl)cc2Cl)n[nH]c1=S`, the inhibition was 7.11% (active). Consider `O=S(=O)(NCc1cccnc1)c1ccc(Cl)nc1`, for which the inhibition was -1.09% (inactive).

These data come from PubChem BioAssay AID624268 (The Scripps Research Institute Molecular Screening Center, 2012).
